11 compounds from ChEMBL document CHEMBL5357022, “Fluorinated Isoindolinone-Based Glucosylceramide Synthase Inhibitors with Low Human Dose Projections” (ACS Med Chem Lett, 2024) can be followed below.

Each structure is given as a SMILES string.

The target of data set [1] is T1, Nuclear receptor subfamily 1 group I member 2 (Homo sapiens, UniProt O75469).
T1 sequence (O75469 whole entry): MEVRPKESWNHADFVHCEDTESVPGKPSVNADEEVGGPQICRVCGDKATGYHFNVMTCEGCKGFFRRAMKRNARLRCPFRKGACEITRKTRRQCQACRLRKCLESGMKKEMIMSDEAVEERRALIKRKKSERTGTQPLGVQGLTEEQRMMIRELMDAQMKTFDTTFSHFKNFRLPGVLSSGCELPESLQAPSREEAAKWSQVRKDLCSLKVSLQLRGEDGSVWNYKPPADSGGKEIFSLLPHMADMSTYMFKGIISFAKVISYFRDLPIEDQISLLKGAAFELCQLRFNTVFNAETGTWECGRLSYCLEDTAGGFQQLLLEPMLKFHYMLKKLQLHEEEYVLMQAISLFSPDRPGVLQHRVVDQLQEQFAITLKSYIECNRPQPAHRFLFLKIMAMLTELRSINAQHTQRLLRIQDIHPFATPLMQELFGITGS
As to the kind of experiment: Activation of PXR (unknown origin). The class given is toxicity.

The target in the next data set is T2, PXR (NR1I2) (Homo sapiens, UniProt O75469).
T2 sequence (O75469 whole entry): T1 sequence (O75469 whole entry)
As to the kind of experiment: Activation of PXR (unknown origin) assessed as maximal efficacy relative to control. The class given is toxicity.

The nature of data set [2]: Plasma protein binding in dog assessed as unbound fraction. The class given is ADME, cell-free, Canis lupus familiaris.
Data set [3] can be described thus: Plasma protein binding in human assessed as unbound fraction. The class given is ADME, cell-free.
Data set [4] in a line: Oral bioavailability in Beagle dog at 1 mg/kg in 30% captisol formulation measured after 24 hrs. The class given is ADME, organism-based, Canis lupus familiaris. The conditions noted are these: in vivo. The procedure, abridged: (§1)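 Beagle dogs were given 0.5 mg/kg IV in DMSO/PEG400/H2O 20/60/20 at 0.5 mL/kg, and 1 mg/kg PO in 30% Captisol at 2 mL/kg. Sampling ran to a 24 h end point.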

The nature of data set [5]: MRT in Beagle dog at 1 mg/kg, po in 30% captisol formulation or 0.5 mg/kg, iv measured after 24 hrs. The class given is ADME, organism-based, Canis lupus familiaris. Particulars: in vivo. The method in brief:
as §1

Data set [6] is described as follows: Unbound volume of distribution in Beagle dog at 1 mg/kg, po in 30% captisol formulation or 0.5 mg/kg, iv measured after 24 hrs. The class given is ADME, organism-based, Canis lupus familiaris. The conditions noted are these: in vivo. The procedure, abridged:
as §1

A short description of data set [7]: Plasma protein binding in rat assessed as unbound fraction. The class given is ADME, cell-free.
Data set [8] can be described thus: Metabolic stability in human hepatocytes assessed as intrinsic clearance. The class given is ADME, cell-based, Hepatocyte. Particulars: read-out: CLH.
Data set [9] is described as follows: […] clearance in Beagle dog at 1 mg/kg, po in 30% captisol formulation or 0.5 mg/kg, iv measured after 24 hrs. The class given is ADME, organism-based, Canis lupus familiaris. Particulars: in vivo. The procedure, abridged: as §1
Data set [10] can be described thus: Clearance in Wistar Han rat at 4 mg/kg, po measured after 24 hrs. The class given is ADME, organism-based. Particulars: in vivo. The procedure, abridged: (§2)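 Wistar Han rat PK study with a 24 h end point, using an oral dose of 4 mg/kg.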
Data set [11] is described as follows: Intrinsic clearance in Wistar Han rat at 4 mg/kg, po measured after 24 hrs. The class given is ADME, organism-based. The conditions noted are these: in vivo. The method in brief:
as §2

A short description of data set [12]: Unbound volume of distribution in Wistar Han rat at 4 mg/kg, po measured after 24 hrs. The conditions noted are these: in vivo. The class given is ADME, organism-based. The method in brief: as §2
Data set [13] in a line: MRT in Wistar Han rat at 4 mg/kg, po measured after 24 hrs. Particulars: in vivo. The class given is ADME, organism-based. The procedure, abridged: as §2
A short description of data set [14]: Oral bioavailability in Wistar Han rat at 4 mg/kg measured after 24 hrs. The class given is ADME, organism-based. Particulars: in vivo. The method in brief:
as §2

Data set [15] in a line: Unbound brain-to-plasma concentration ratio in rat. The conditions noted are these: read-out: K(p,uu,brain). The class given is ADME.
Data set [16] is described as follows: MRT in Beagle dog at 1 mg/kg, po in 10% tween 80 formulation or 0.5 mg/kg, iv measured after 24 hrs. The class given is ADME, organism-based, Canis lupus familiaris. Particulars: in vivo. The method in brief: (§3)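 Beagle dogs were given 0.5 mg/kg IV in DMSO/PEG400/H2O 20/60/20 at 0.5 mL/kg, and 1 mg/kg PO in a 10% Tween 80 formulation. Sampling ran to a 24 h end point.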

Data set [17] in a line: […] clearance in Beagle dog at 1 mg/kg, po in 10% tween 80 formulation or 0.5 mg/kg, iv measured after 24 hrs. The class given is ADME, organism-based, Canis lupus familiaris. Particulars: in vivo. The procedure, abridged:
as §3

The nature of data set [18]: Unbound volume of distribution in Beagle dog at 1 mg/kg, po in 10% tween 80 formulation or 0.5 mg/kg, iv measured after 24 hrs. The class given is ADME, organism-based, Canis lupus familiaris. The conditions noted are these: in vivo. The procedure, abridged: as §3
The nature of data set [19]: Oral bioavailability in Beagle dog at 1 mg/kg in 10% tween 80 formulation measured after 24 hrs. The class given is ADME, organism-based, Canis lupus familiaris. Particulars: in vivo. The method in brief: as §3
Data set [20] is described as follows: Octanol-water partition coefficient, logD of the compound. The class given is physicochemical.
Data set [21] in a line: Intrinsic clearance in Wistar Han rat at 5 mg/kg, po or 2 mg/kg, iv measured after 24 hrs. The class given is ADME, organism-based. Particulars: in vivo. The procedure, abridged:
(§4)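 Wistar Han rats were dosed IV at 2 mg/kg in DMSO/PEG400/H2O 20/60/20 at 1 mL/kg, and PO at 5 mg/kg in PEG400/Tween80/H2O 40/10/50 at 2 mL/kg. Sampling ran to a 24 h end point.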

Data set [22] is described as follows: Unbound volume of distribution in Wistar Han rat at 5 mg/kg, po or 2 mg/kg, iv measured after 24 hrs. The class given is ADME, organism-based. The conditions noted are these: in vivo. The method in brief: as §4
Data set [23] in a line: MRT in Wistar Han rat at 5 mg/kg, po or 2 mg/kg, iv measured after 24 hrs. The conditions noted are these: in vivo. The class given is ADME, organism-based. The method in brief: as §4
A short description of data set [24]: Oral bioavailability in Wistar Han rat at 5 mg/kg measured after 24 hrs. The class given is ADME, organism-based. The conditions noted are these: in vivo. The procedure, abridged: as §4
A short description of data set [25]: MRT in rat. The class given is ADME. Particulars: in vivo.

For orientation: EC50 means the concentration needed to bring the measured effect to its halfway point. For orientation: Emax means the greatest response seen or fitted, relative to the assay's reference. Regarding `Cc1nnc(-c2ccc(-c3c(F)cc(F)c4c3C(=O)N([C@@H](C(C)(C)O)C(F)(F)F)C4)cc2)o1`, the EC50 in data set [1] was 14 µM. In addition, the Emax at PXR (NR1I2) is 100%.
As a reminder, the fraction unbound is the share of the substance not bound to proteins or other matrix. Usually bioavailability stands for dose-corrected exposure relative to a reference, in per cent. The term MRT denotes the average time that molecules of a dose stay in the body. Broadly, the CL/F is clearance divided by bioavailability, as obtained after extravascular dosing. Consider `Cc1nnc(-c2ccc(-c3cc(F)cc4c3C(=O)N([C@H](C3CC3)C(C)(C)O)C4)cc2)o1`, for which the fraction unbound is 0.2 in data set [2], 0.046 in data set [3] and 0.026 in [7]. For the same compound, the bioavailability in data set [4] was 100%; in [14], 38%. Moreover, the MRT amounted to 10 h in [5] and 2.3 h in [13]. Further, the figures for the Vdu in data set [6] and in data set [12] were 12 L/kg and 16 L/kg, respectively. Besides, in [8], the CLint scaled was 19 mL/min/kg. In addition, the values for the CL in data set [9] and in [11] were 21 mL/min/kg and 120 mL/min/kg, respectively. Besides, the EC50 in [1] came to 25 µM. Besides, the Emax at PXR (NR1I2) worked out at 75%. Further, in data set [10], the CL/F was 3 mL/min/kg.
For the compound `Cc1nnc(-c2ccc(-c3ccc(F)c4c3C(=O)N([C@H](C3CC3)C(C)(C)O)C4)cc2)o1`, in [1], the EC50 came to 8.9 µM. Further, at PXR (NR1I2), the Emax was 97%.
The logD is lipophilicity at a set pH, counting ionised and neutral species. A lower logD goes with lower lipophilicity. Consider `Cc1nnc(-c2ccc(-c3cccc4c3C(=O)N([C@H](C3CC3)C(C)(C)O)C4)cc2)o1`, for which the Kp uu in data set [15] stood at 0.5. In addition, the fraction unbound came to 0.1 in data set [2], 0.032 in data set [3] and 0.013 in data set [7]. The MRT in [16] turned out to be 8.6 h; in [23], 3 h. Further, the CL in data set [17] was determined as 13 mL/min/kg; in data set [21], 211 mL/min/kg. For the same compound, the Vdu in data set [18] is 9.9 L/kg; in [22], 36 L/kg. The CLint scaled in [8] is 15 mL/min/kg. Moreover, the bioavailability in data set [19] is 81%; in [24], 100%. Moreover, the logD in [20] was 2.3. The same compound yielded an EC50 in [1] of 29 µM. Moreover, the maximal response (Emax) on PXR (NR1I2) came out at 89%.
As for `CCOc1ccccc1C(=O)Nc1cccc2c1C(=O)N(CC1CC1)C2`, in data set [1], the EC50 stood at 4.3 µM. In addition, the Emax at PXR (NR1I2) came to 81%. The same compound came in with an MRT in [25] of 1.4 h.
Consider `Cc1nnc(-c2ccc(-c3c(F)cc(F)c4c3C(=O)N([C@H](C3CC3)C(C)(C)O)C4)cc2)o1`, for which the EC50 in data set [1] is 4.6 µM. Further, the Emax at PXR (NR1I2) was found to be 100%.
For `Cc1nnc(-c2ccc(-c3c(F)c(F)cc4c3C(=O)N([C@H](C3CC3)C(C)(C)O)C4)cc2)o1`, in data set [15], the Kp uu came to 0.2. For the same compound, the fraction unbound in data set [2] was 0.2; in data set [3] it was 0.098; in data set [7], 0.038. In addition, the values for the bioavailability in data set [4] and in data set [24] were 75% and 36%, respectively. In addition, the MRT is 10 h in [5] and 5.7 h in [23]. For the same compound, the Vdu in data set [6] turned out to be 7.1 L/kg; in [22] it was 10 L/kg. For the same compound, in [8], the CLint scaled came to 33 mL/min/kg. The results for the CL in [9] and in data set [21] were 11 mL/min/kg and 30 mL/min/kg, respectively. Besides, the EC50 in data set [1] is 6.1 µM. Besides, the Emax on PXR (NR1I2) is 100%.
For the compound `Cc1nnc(-c2ccc(-c3cc(F)c(F)c4c3C(=O)N([C@H](C3CC3)C(C)(C)O)C4)cc2)o1`, in data set [15], the Kp uu worked out at 0.1. The values for the fraction unbound in data set [2], in [3] and in data set [7] were 0.14, 0.05 and 0.021, respectively. For the same compound, the bioavailability was 64% in data set [4] and 57% in [24]. Further, the MRT in data set [5] was 11 h; in data set [23] it was 3.7 h. For the same compound, the Vdu was found to be 17 L/kg in data set [6] and 36 L/kg in data set [22]. Further, the CLint scaled in data set [8] amounted to 13 mL/min/kg. The results for the CL in data set [9] and in data set [21] were 17 mL/min/kg and 169 mL/min/kg, respectively.
With `Cc1nnc(-c2ccc(-c3c(F)c(F)cc4c3C(=O)N([C@@H](C(C)(C)O)C(F)(F)F)C4)cc2)o1`, the Kp uu in [15] is 0.4. The figures for the fraction unbound in [2], in [3] and in [7] were 0.11, 0.067 and 0.037, respectively. In addition, the bioavailability was 79% in [4] and 83% in data set [24]. Also, the MRT in data set [5] stood at 11 h; in data set [23] it was 9.9 h. Further, the Vdu amounted to 14 L/kg in data set [6] and 18 L/kg in data set [22]. For the same compound, the CLint scaled in data set [8] was 4.5 mL/min/kg. The values for the CL in data set [9] and in data set [21] were 23 mL/min/kg and 30 mL/min/kg, respectively. Also, in data set [20], the logD was determined as 2.7. Besides, a half-maximal effect in [1] (EC50) was put at 12 µM. The Emax on PXR (NR1I2) came out at 80%.
In data set [1], `Cc1nnc(-c2ccc(-c3c(F)ccc4c3C(=O)N([C@H](C3CC3)C(C)(C)O)C4)cc2)o1` had an EC50 of 5.2 µM. The Emax at PXR (NR1I2) amounted to 100%.
In the case of `CN1Cc2cc(-c3cccc4c3C(=O)N([C@H](C3CC3)C(C)(C)O)C4)ccc2C1=O`, the EC50 in data set [1] was over 30 µM. Further, on PXR (NR1I2), the Emax amounted to 11%.
